For seven compounds, IC50 and Activity results are on record in ChEMBL document CHEMBL1150875, “Petrosaspongiolides M-R: new potent and selective phospholipase A2 inhibitors from the New Caledonian marine sponge Petrosaspongia nigra” (J Nat Prod, 1998).

One experiment addresses T1, Phospholipase A2 (Apis mellifera, UniProt P00630).
T1 sequence (P00630 whole entry): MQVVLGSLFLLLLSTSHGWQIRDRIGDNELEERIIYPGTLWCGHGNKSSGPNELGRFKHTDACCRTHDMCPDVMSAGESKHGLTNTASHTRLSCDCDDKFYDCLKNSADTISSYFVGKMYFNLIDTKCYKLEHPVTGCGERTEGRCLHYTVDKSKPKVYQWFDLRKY
The experiment is described as follows: Inhibition of bee venom secretory PLA2.

Experiment [1] concerns the target Acidic phospholipase A2 2 (Naja naja) (UniProt P15445). The experiment is described as follows: Inhibition of Naja Naja venom secretory PLA2 at 10 uM. Further details: scale not given: the % may be the effect or the level left. Summed up: (§1)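 Secreted PLA2 from Naja naja venom or bee venom exposed to 10 µM compound. Result reported as percent inhibition, mean ± S.E.M. of n = 6.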

The target in experiment [2] is Phospholipase A2 (Homo sapiens) (UniProt P04054). Put plainly: Inhibition of human synovial secretory PLA2 at 10 uM. More on the design: scale not given: the % may be the effect or the level left. Summed up:
(§2)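 Percent inhibition of the enzyme's activity with test compound at 10 µM. Reported as mean ± S.E.M., n = 6, with significance marked at p < 0.05 and p < 0.01.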

The species named for another experiment is Sus scrofa. The experiment is described as follows: Inhibition of pig pancreatic secretory PLA2 at 10 uM. Further details: scale not given: the % may be the effect or the level left. The method in brief:
as §2

The target in experiment [3] is T2, Phospholipase A2 (Apis mellifera) (UniProt P00630).
T2 sequence (whole entry): T1 sequence (P00630 whole entry)
The experiment is described as follows: Inhibition of bee venom secretory PLA2 at 10 uM. More on the design: scale not given: the % may be the effect or the level left. Summed up: as §1

Acidic phospholipase A2 2 (Naja naja), sequence (P15445 whole entry): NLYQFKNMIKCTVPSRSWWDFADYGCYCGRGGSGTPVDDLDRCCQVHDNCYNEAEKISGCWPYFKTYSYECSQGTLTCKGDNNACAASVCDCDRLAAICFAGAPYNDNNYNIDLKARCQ
Phospholipase A2 (Homo sapiens), sequence (P04054 23-148 limits assumed): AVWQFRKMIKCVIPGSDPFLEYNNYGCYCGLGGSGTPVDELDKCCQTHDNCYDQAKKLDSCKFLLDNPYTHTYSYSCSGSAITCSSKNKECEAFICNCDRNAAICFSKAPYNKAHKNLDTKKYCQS

The term IC50 denotes the point on the concentration scale where inhibition reaches its midpoint. `CC1=C(CC/C(C)=C/CCC2=CC[C@H](C3=CC(=O)O[C@H]3O)O[C@H]2O)C(C)(C)CCC1` [MANOALIDE]: half-maximal inhibition against Phospholipase A2 (IC50) was put at 7.5 µM.

Turning to `CC(=O)OC1OC(=O)C=C1[C@H]1C[C@@H]2[C@H](CCC3[C@@]4(C)CCCC(C)(C)C4CC[C@]32C)[C@@H](OC(C)=O)O1` (stereo partly specified), the Activity in experiment [1] was 6.9%; in experiment [2], 32.1%; in the experiment listed under Sus scrofa it was 0%; in experiment [3], 10.6%.

For the compound `CC(=O)O[C@H]1O[C@@H](C2=CC(=O)OC2O)C[C@@H]2[C@@H]1CCC1[C@@]3(C)CCCC(C)(C)C3CC[C@]12C` (stereo partly specified), the Activity in experiment [1] was 5.6%; in experiment [2], 59%; in the experiment listed under Sus scrofa, 0%; in experiment [3], 34.8%.

Consider `CC(=O)O[C@@H]1O[C@@H](C2=CC(=O)OC2O)C[C@@H]2[C@@H]1CC[C@H]1[C@@]2(C)CC[C@H]2C(C)(C)CCC[C@]12C` (stereo partly specified) [PETROSASPONGIOLIDE M], for which the Activity in experiment [1] is 11.5%; in experiment [2], 68.6%; in the experiment filed under Sus scrofa, 12.3%; in experiment [3] it was 71%. The compound also returned an IC50 on Phospholipase A2 of 0.6 µM.

Take `CC1(C)CCC[C@]2(C)[C@H]3CC[C@H](C(=O)O)[C@@H](/C=C/C4=CC(=O)OC4O)[C@]3(C)CC[C@@H]12` (stereo partly specified): the Activity in experiment [1] was found to be 1%; in experiment [2], 7.1%; in the experiment listed under Sus scrofa it was 0.8%; in experiment [3], 18.8%.

As for `CC(=O)OC[C@@]1(C)CCC[C@]2(C)[C@H]3CC[C@@H]4[C@H](O)O[C@@H](C5=CC(=O)OC5O)C[C@H]4[C@]3(C)CC[C@@H]12` (stereo partly specified), the Activity in experiment [1] amounted to 4.2%; in experiment [2], 30.1%; in the experiment filed under Sus scrofa it was 0%; in experiment [3] it was 12.5%.

Turning to `CC(=O)OC[C@@]1(C)CCC[C@]2(C)[C@H]3CC[C@@H]4[C@H](OC(C)=O)O[C@@H](C5=CC(=O)OC5O)C[C@H]4[C@]3(C)CC[C@@H]12` (stereo partly specified), the Activity was found to be 6.8% in experiment [1], 44% in experiment [2], 11.6% in the experiment filed under Sus scrofa and 43.9% in experiment [3].
